# Test results as given in ChEMBL document CHEMBL1122670, “Synthesis of previously inaccessible quinazolines and 1,4-benzodiazepines as potential anticonvulsants” (J Med Chem, 1984).
# Activity calls are given as the source filed them.
# Key:
# [1] = Compound was determined in rotarod test and expressed as TD50; assay type: ADME, organism-based; conditions: mouse, in vivo
# Outline: (§1)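 ADD Program screen in mice. Doses of 30, 100, 300 and 600 mg/kg were given, four animals per dose, with tests at 30 min and at 4 h. sc Met endpoint: no threshold seizure (single clonic spasm of 5 s) after an sc convulsant dose 99 of pentylenetetrazol. Rotorod assessed acute neurotoxicity.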
# [2] = tested on: Mus musculus; test: Evaluated for seizure threshold test at a dose 75 mg/kg &MST is the metrazole seizure threshold to persistent clonus; I = Inactive.; assay type: functional, organism-based; parameters: dose 75 mg/kg
# Outline: (§2)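 0.5% pentylenetetrazol (with 0.9% NaCl and 0.001% heparin) was infused into a lateral tail vein at 6.31 μL/s. Time to 3 s of persistent clonus (MST) or hindlimb tonic flexion (MMT) was converted to mg/kg infused. Tested at 0.5 h (some at 4 h or 1 h). Results are % change from controls, by Student's t test.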
# [3] = tested on: Mus musculus; test: Effective dose (ED50) was determined in sc Met (pentylenetetrazole) seizure threshold test; I = Inactive at all doses including 600 mg/kg; assay type: functional, organism-based; parameters: dose 600 mg/kg
# Outline: as §1, with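 “neurotoxicity. ED50/TD50 were estimated graphically; Litchfield-Wilcoxon 95% confidence limits were added for selected cases.” for “neurotoxicity.”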
# [4] = tested on: Mus musculus; test: Evaluated for seizure threshold test at a dose 75 mg/kg &MMT is the maximal metrazole threshold to tonic flexion.; assay type: functional; outline: as §2
# [5] = tested on: Mus musculus; test: Evaluated for seizure threshold test at a dose 300 mg/kg & MMT is the maximal metrazole threshold to tonic flexion; I - Inactive.; assay type: functional; outline: as §2
# [6] = tested on: Mus musculus; test: Evaluated for seizure threshold test at a dose 100 mg/kg & MMT is the maximal metrazole threshold to tonic flexion; I - Inactive.; assay type: functional, organism-based; parameters: dose 100 mg/kg; outline: as §2
# [7] = tested on: Mus musculus; test: Effective dose (ED50) was determined in sc Met (pentylenetetrazole) seizure threshold test; assay type: functional
# Outline: as §1, with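 “neurotoxicity. ED50/TD50 were estimated graphically; Litchfield-Wilcoxon 95% confidence limits were added for selected cases.” for “neurotoxicity.”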
# [8] = tested on: Mus musculus; test: Evaluated for seizure threshold test at a dose 100 mg/kg & MST is the metrazole seizure threshold to persistent clonus; assay type: functional
# Outline: (§3)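 At 0.5 h (some at 1 or 4 h), 0.5% pentylenetetrazol in 0.9% NaCl with 0.001% heparin was infused into the tail vein at 6.31 μL/s. Time to 3 s persistent clonus (MST) or tonic flexion (MMT) was converted to mg/kg, reported as % change vs controls, Student's t test.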
# [9] = tested on: Mus musculus; test: Evaluated for seizure threshold test at a dose 300 mg/kg & MST is the metrazole seizure threshold to persistent clonus; assay type: functional; outline: as §3
# [10] = tested on: Mus musculus; test: Evaluated for seizure threshold test at a dose 300 mg/kg &MMT is the maximal metrazole threshold to tonic flexion.; assay type: functional; outline: as §2
# [11] = tested on: Mus musculus; test: Effective dose (ED50) was determined (at 4hi)n sc Met (pentylenetetrazole) seizure threshold test; assay type: functional
# Outline: as §1, with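 “neurotoxicity. ED50/TD50 were estimated graphically; Litchfield-Wilcoxon 95% confidence limits were added for selected cases.” for “neurotoxicity.”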
# [12] = tested on: Mus musculus; test: Evaluated for seizure threshold test at a dose 300 mg/kg &MST is the metrazole seizure threshold to persistent clonus; assay type: functional; outline: as §3
# [13] = tested on: Mus musculus; test: Evaluated for seizure threshold test at a dose 50 mg/kg &MST is the metrazole seizure threshold to persistent clonus; assay type: functional; outline: as §3
# [14] = tested on: Mus musculus; test: Evaluated for seizure threshold test at a dose 30 mg/kg &MST is the metrazole seizure threshold to persistent clonus; assay type: functional; outline: as §3
# [15] = tested on: Mus musculus; test: Evaluated for seizure threshold test at a dose 50 mg/kg &MMT is the maximal metrazole threshold to tonic flexion.; assay type: functional; outline: as §3
# [16] = tested on: Mus musculus; test: Evaluated for seizure threshold test at a dose 30 mg/kg &MMT is the maximal metrazole threshold to tonic flexion.; assay type: functional; outline: as §3
# [17] = tested on: Mus musculus; test: In vivo inhibition of Benzodiazepine (BDZ) binding in mice; assay type: functional, organism-based
# [18] = tested on: Mus musculus; test: Evaluated for seizure threshold test at a dose 100 mg/kg & MMT is the maximal metrazole threshold to tonic flexion.; assay type: functional; outline: as §3
# [19] = tested on: Mus musculus; test: Evaluated for seizure threshold test at a dose 39 mg/kg & MMT is the maximal metrazole threshold to tonic flexion.; assay type: functional; outline: as §3
# [20] = tested on: Mus musculus; test: Evaluated for seizure threshold test at a dose 49 mg/kg & MST is the metrazole seizure threshold to persistent clonus; assay type: functional; outline: as §3
# [21] = Compound was evaluated for median lethal dose; assay type: ADME, organism-based; conditions: mouse, in vivo
# [22] = tested on: Mus musculus; test: Evaluated for seizure threshold test at a dose 25 mg/kg &MST is the metrazole seizure threshold to persistent clonus; assay type: functional; outline: as §3
# [23] = tested on: Mus musculus; test: Evaluated for seizure threshold test at a dose 25 mg/kg &MMT is the maximal metrazole threshold to tonic flexion.; assay type: functional; outline: as §2
# [24] = tested on: Mus musculus; test: Evaluated for seizure threshold test at a dose 0.2 mg/kg &MST is the metrazole seizure threshold to persistent clonus; assay type: functional; outline: as §3
# [25] = target: GABA-A receptor; anion channel; test: Binding affinity for umolar GABA-A central benzodiazepine receptor; assay type: protein-complex assay, Mus musculus
# [26] = tested on: Mus musculus; test: Evaluated for seizure threshold test at a dose 1 mg/kg &MST is the metrazole seizure threshold to persistent clonus; assay type: functional; outline: as §3
# [27] = tested on: Mus musculus; test: Evaluated for seizure threshold test at a dose 1 mg/kg &MMT is the maximal metrazole threshold to tonic flexion.; assay type: functional; outline: as §3
# [28] = tested on: Mus musculus; test: Evaluated for seizure threshold test at a dose 0.2 mg/kg &MMT is the maximal metrazole threshold to tonic flexion.; assay type: functional; outline: as §3
# [29] = tested on: Mus musculus; test: Evaluated for seizure threshold test at a dose 300 mg/kg & MMT is the maximal metrazole threshold to tonic flexion; assay type: functional; outline: as §2
# [30] = tested on: Mus musculus; test: Evaluated for seizure threshold test at a dose 300 mg/kg & MST is the metrazole seizure threshold to persistent clonus; I = Inactive.; assay type: functional, organism-based; parameters: dose 300 mg/kg; outline: as §2
# [31] = tested on: GABA-A receptor; anion channel; test: Inhibition of binding to GABA-A central benzodiazepine receptor (Inactive at 80 uM); assay type: protein-complex assay, Mus musculus
# [32] = tested on: Mus musculus; test: Evaluated for seizure threshold test at a dose 300 mg/kg & MMT is the maximal metrazole threshold to tonic flexion; I = Inactive.; assay type: functional, organism-based; parameters: dose 300 mg/kg; outline: as §2
# [33] = tested on: Mus musculus; test: Evaluated for seizure threshold test at a dose 30 mg/kg & MST is the metrazole seizure threshold to persistent clonus; assay type: functional; outline: as §3
# [34] = tested on: Mus musculus; test: Evaluated for seizure threshold test at a dose 30 mg/kg & MMT is the maximal metrazole threshold to tonic flexion; I = Inactive.; assay type: functional, organism-based; parameters: dose 30 mg/kg; outline: as §2
smiles,measurement,setting,value
Cc1cc2c(c(C#N)c1C)NC(=O)NC2C (stereo not given),TD50,[1],300 mg/kg
same,Change,[2],Not significant
same,ED50,[3],inactive
same,Change,[4],-16%
CC(=O)c1cc(C)c(C)c(C#N)c1NC(=O)CBr,Change,[5],-17%
same,TD50,[1],600 mg/kg
same,Change,[6],Not significant
same,ED50,[7],500 mg/kg
same,Change,[8],-14%
same,Change,[9],-22%
Cc1cc2c(c(C#N)c1C)NC(=O)NC2c1ccccc1 (stereo not given),TD50,[1],> 1000 mg/kg
same,Change,[10],22%
same,ED50,[11],600 mg/kg
same,Change,[12],36%
Cc1ccccc1-n1c(C)nc2ccccc2c1=O [METHAQUALONE],Change,[13],42%
same,Change,[14],18%
same,Change,[15],40%
same,Change,[16],17%
Cc1cc2c(c(C#N)c1C)NC(=O)CN=C2c1ccccc1F,TD50,[1],710 mg/kg
same,ED50,[7],48.9 mg/kg
same,IC50,[17],0.01 nM
same,Change,[18],50%
same,Change,[19],30%
same,Change,[8],65%
same,Change,[20],23%
Cc1cc2c(c(C#N)c1C)NC=NC2C (stereo not given),TD50,[1],51.5 mg/kg
same,LD50,[21],150 mg/kg
same,Change,[22],-36%
same,ED50,[3],inactive
same,Change,[23],-56%
O=C1CN=C(c2ccccc2)c2cc(Cl)ccc2N1 [NORDAZEPAM],Change,[24],48%
same,ED50,[7],0.28 mg/kg
same,Ki,[25],73 µM
same,Change,[26],70%
same,Change,[27],35%
same,Change,[28],inactive
Cc1cc(C(=O)C2CCCCC2)c(N)c(C#N)c1C,TD50,[1],> 600 mg/kg
same,ED50,[7],410 mg/kg
same,Change,[29],17%
same,Change,[30],Not significant
Cc1cc2c(c(C#N)c1C)NC=NC2C1CCCCC1 (stereo not given),IC50,[31],Not Active
same,TD50,[1],> 600 mg/kg
same,ED50,[3],inactive
same,Change,[32],inactive
same,Change,[30],inactive
CC1=NCC(=O)Nc2c1cc(C)c(C)c2C#N,Change,[33],30%
same,TD50,[1],70 mg/kg
same,Change,[34],Not significant
same,LD50,[21],150 mg/kg
same,ED50,[3],inactive
